Test results reported in ChEMBL document CHEMBL1671710, “Different classes of antibiotics differentially influence shiga toxin production” (2010).
≈ marks a conversion by molar mass, not a printed value. Calls of active or inactive are those of the source. No cut-off for these calls is given here.

Tests used:
Escherichia coli [1] = test: Antimicrobial activity against Escherichia coli O157:H7 PT-32 in stationary phase encoding Stx-1 and Stx-2 gene by broth macrodilution assay; assay type: functional
Outline: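 Overnight MH-broth cultures (stationary phase) were diluted 1:1,000, then 1:200. 1 ml was mixed with 1.0 ml of antibiotic in MH broth, with trimethoprim:sulfamethoxazole at 1:5, and held overnight at 37°C with rotary aeration. MIC judged visually, corresponding to ∼10^7 CFU/ml.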

Escherichia coli [2] = test: Antimicrobial activity against Escherichia coli C600::H19B in logarithmic phase encoding Stx-1 gene by broth macrodilution assay
Escherichia coli [3] = test: Antimicrobial activity against Escherichia coli O157:H7 PT-40 in logarithmic phase encoding Stx-2 gene by broth macrodilution assay; assay type: functional
Escherichia coli [4] = test: Antimicrobial activity against Escherichia coli C600::933W in logarithmic phase encoding Stx-2 gene by broth macrodilution assay; assay type: functional
Escherichia coli [5] = test: Antimicrobial activity against Escherichia coli C600::H19B in stationary phase encoding Stx-1 gene by broth macrodilution assay
Escherichia coli [6] = test: microbe, parasite or virus in culture; details: C600::933W
Escherichia coli [7] = test: Antimicrobial activity against Escherichia coli O157:H7 PT-40 in stationary phase encoding Stx-2 gene by broth macrodilution assay
Escherichia coli [8] = test: Antimicrobial activity against Escherichia coli O157:H7 PT-32 in logarithmic phase encoding Stx-1 and Stx-2 gene by broth macrodilution assay
Escherichia coli [9] = test: Antimicrobial activity against Escherichia coli O157:H7 185 encoding stx gene by broth microdilution method; assay type: functional, organism-based

## CC[C@H]1OC(=O)[C@H](C)[C@@H](O[C@H]2C[C@@](C)(OC)[C@@H](O)[C@H](C)O2)[C@H](C)[C@@H](O[C@@H]2O[C@H](C)C[C@H](N(C)C)[C@H]2O)[C@](C)(O)C[C@@H](C)CN(C)[C@H](C)[C@@H](O)[C@]1(C)O [AZITHROMYCIN]
Escherichia coli [1]
  MIC: 2.6 mg/L (≈ 3.47 µM)
Escherichia coli [2]
  MIC: 2 mg/L (≈ 2.67 µM)
Escherichia coli [3]
  MIC: 4 mg/L (≈ 5.34 µM)
Escherichia coli [4]
  MIC: 2 mg/L (≈ 2.67 µM)
Escherichia coli [5]
  MIC: 2 mg/L (≈ 2.67 µM)
Escherichia coli [6]
  MIC: 2 mg/L (≈ 2.67 µM)
Escherichia coli [7]
  MIC: 2.6 mg/L (≈ 3.47 µM)
Escherichia coli [8]
  MIC: 2.6 mg/L (≈ 3.47 µM)

## C[C@@H]1O[C@@H]1P(=O)(O)O [FOSFOMYCIN]
Escherichia coli [1]
  MIC: 16 mg/L (≈ 116 µM)
Escherichia coli [2]
  MIC: 2 mg/L (≈ 14.5 µM)
Escherichia coli [3]
  MIC: 16 mg/L (≈ 116 µM)
Escherichia coli [4]
  MIC: 2 mg/L (≈ 14.5 µM)
Escherichia coli [5]
  MIC: 0.5 mg/L (≈ 3.62 µM)
Escherichia coli [6]
  MIC: 2 mg/L (≈ 14.5 µM)
Escherichia coli [7]
  MIC: 16 mg/L (≈ 116 µM)
Escherichia coli [8]
  MIC: 16 mg/L (≈ 116 µM)

## CC1(C)S[C@@H]2[C@H](NC(=O)[C@H](N)c3ccccc3)C(=O)N2[C@H]1C(=O)O [AMPICILLIN]
Escherichia coli [1]
  MIC: 4 mg/L (≈ 11.4 µM)
Escherichia coli [9]
  Activity: Active
Escherichia coli [2]
  MIC: 4 mg/L (≈ 11.4 µM)
Escherichia coli [5]
  MIC: 8 mg/L (≈ 22.9 µM)
Escherichia coli [6]
  MIC: 8 mg/L (≈ 22.9 µM)
Escherichia coli [7]
  MIC: 8 mg/L (≈ 22.9 µM)

## CO[C@H]1/C=C/O[C@@]2(C)Oc3c(C)c(O)c4c(O)c(c(/C=N/N5CCN(C)CC5)c(O)c4c3C2=O)NC(=O)/C(C)=C\C=C\[C@H](C)[C@H](O)[C@@H](C)[C@@H](O)[C@@H](C)[C@H](OC(C)=O)[C@@H]1C [RIFAMPIN]
Escherichia coli [1]
  MIC: 2 mg/L (≈ 2.43 µM)
Escherichia coli [2]
  MIC: 4 mg/L (≈ 4.86 µM)
Escherichia coli [3]
  MIC: 4 mg/L (≈ 4.86 µM)
Escherichia coli [4]
  MIC: 8 mg/L (≈ 9.72 µM)
Escherichia coli [5]
  MIC: 16 mg/L (≈ 19.4 µM)
Escherichia coli [6]
  MIC: 8 mg/L (≈ 9.72 µM)
Escherichia coli [7]
  MIC: 16 mg/L (≈ 19.4 µM)
Escherichia coli [8]
  MIC: 4 mg/L (≈ 4.86 µM)

## Cc1cc(NS(=O)(=O)c2ccc(N)cc2)no1 [SULFAMETHOXAZOLE]
Escherichia coli [1]
  MIC: 0.13 mg/L (≈ 0.513 µM)
Escherichia coli [2]
  MIC: 0.004 mg/L (≈ 0.0158 µM)
Escherichia coli [3]
  MIC: 0.13 mg/L (≈ 0.513 µM)
Escherichia coli [4]
  MIC: 0.01 mg/L (≈ 0.0395 µM)
Escherichia coli [5]
  MIC: 0.03 mg/L (≈ 0.118 µM)
Escherichia coli [6]
  MIC: 0.03 mg/L (≈ 0.118 µM)
Escherichia coli [7]
  MIC: 0.13 mg/L (≈ 0.513 µM)
Escherichia coli [8]
  MIC: 0.13 mg/L (≈ 0.513 µM)

## CO/N=C(\C(=O)N[C@@H]1C(=O)N2C(C(=O)O)=C(CSc3nc(=O)c(O)nn3C)CS[C@H]12)c1csc(N)n1 [CEFTRIAXONE]
Escherichia coli [1]
  MIC: 0.03 mg/L (≈ 0.0541 µM)
Escherichia coli [2]
  MIC: 0.03 mg/L (≈ 0.0541 µM)
Escherichia coli [3]
  MIC: 0.06 mg/L (≈ 0.108 µM)
Escherichia coli [4]
  MIC: 0.03 mg/L (≈ 0.0541 µM)
Escherichia coli [5]
  MIC: 0.06 mg/L (≈ 0.108 µM)
Escherichia coli [6]
  MIC: 0.03 mg/L (≈ 0.0541 µM)
Escherichia coli [7]
  MIC: 0.06 mg/L (≈ 0.108 µM)
Escherichia coli [8]
  MIC: 0.03 mg/L (≈ 0.0541 µM)

## C[C@H]1c2cccc(O)c2C(=O)C2=C(O)[C@]3(O)C(=O)C(C(N)=O)=C(O)[C@@H](N(C)C)[C@@H]3[C@@H](O)[C@@H]21.O [DOXYCYCLINE]
Escherichia coli [1]
  MIC: 0.5 mg/L
Escherichia coli [9]
  Activity: Active
Escherichia coli [2]
  MIC: 0.25 mg/L
Escherichia coli [3]
  MIC: 1 mg/L
Escherichia coli [4]
  MIC: 0.5 mg/L
Escherichia coli [5]
  MIC: 0.5 mg/L
Escherichia coli [6]
  MIC: 1 mg/L
Escherichia coli [7]
  MIC: 1 mg/L
Escherichia coli [8]
  MIC: 1 mg/L

## GENTAMICIN
Escherichia coli [1]
  MIC: 0.25 mg/L
Escherichia coli [3]
  MIC: 0.25 mg/L
Escherichia coli [4]
  MIC: 0.25 mg/L
